Compounds with a hit are over-represented: about 1.8% of the library has one in this group of screens.
CAL PDZ FP-1 – CAL PDZ (human) peptide binding inhibition | Q9HD26 | purified CAL PDZ, TMR-peptide fluorescence polarization, 1 h | inhibition, % at 24.9 µM | actives 0.92% (n = 300,000) | AID 602252;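 active = mean inhibition of at least 30% with at least half of replicates also reaching 30%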
Tn7 DDE FP – disrupts Tn7 cyclic peptide binding to fibrin D-Dimer-E complex | inhibition, % at 8.3 µM | FP displacement of FITC-Tn7 peptide from fibrin DD(E); 0% = median of compound wells per plate | actives 0.13% (n = 370,000);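 active = inhibition above the mean of compounds falling within the control limits plus 3 SD of them, cut at about 14% in these data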
Target sequence (P02675 whole entry, looked up): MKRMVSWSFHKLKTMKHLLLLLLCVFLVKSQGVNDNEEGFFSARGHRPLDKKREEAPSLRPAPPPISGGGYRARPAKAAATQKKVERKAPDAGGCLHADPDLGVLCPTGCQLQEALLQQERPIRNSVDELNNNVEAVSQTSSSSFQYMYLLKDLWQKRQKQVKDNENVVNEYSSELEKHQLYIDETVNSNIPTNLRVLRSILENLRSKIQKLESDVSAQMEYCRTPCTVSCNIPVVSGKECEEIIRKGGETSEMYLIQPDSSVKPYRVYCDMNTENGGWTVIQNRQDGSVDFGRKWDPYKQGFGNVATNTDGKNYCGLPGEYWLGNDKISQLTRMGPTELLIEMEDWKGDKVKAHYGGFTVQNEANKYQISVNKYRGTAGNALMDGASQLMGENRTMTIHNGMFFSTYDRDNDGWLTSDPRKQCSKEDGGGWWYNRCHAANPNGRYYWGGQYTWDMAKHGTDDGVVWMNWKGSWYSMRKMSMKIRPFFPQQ
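assay system = human clot-derived fibrin DD(E) complex | quantity = Fibrin-DD(E) at 2 µM final | timing = 10 min preincubation, 3 h with tracer, room temperature | signal = fluorescence polarization | measure = percent inhibition | benchmarks = high control wells with 10 µM unlabelled Aha-Tn7 peptide (full inhibition) | replicates = singlicate testing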
CAL PDZ FP-2 – inhibitors of human CAL PDZ peptide binding | Q9HD26 | purified CAL PDZ, TMR-peptide fluorescence polarization, 1 h | inhibition, % at 20 µM | actives 0.02% (n = 330,000) | AID 504414;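 active = highest replicate inhibition of at least 40%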
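Read-out basis: mP drop reported as inhibition | Assay system: Tagged CAL PDZ protein CerCALP, purified | Benchmarks: Unlabelled peptide for full inhibition, DMSO wells as neutral | Schedule: 1 h incubation at room temperature before polarization reading | Buffer or medium: Sodium phosphate/NaCl buffer pH 7.4 with TCEP, IgG, Thesit | Doses: Single point, 20 µM | Measured by: Fluorescence polarization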
GRK2 inh – human GRK2 inhibition via aptamer displacement. P25098. bead flow cytometry, FAM-aptamer displacement from GRK2. actives 0.59% (n = 330,000). inhibition of aptamer binding, % at 10 µM;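 active = inhibition of aptamer binding above 40%, roughly 3 SD of noise, on plates passing a quality check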;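 also: median bead fluorescence of bound FAM aptamer so fluorescent compounds give negative values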
ARNT-TACC3 inh – ARNT/TACC3 interaction disruption | actives 0.66% (n = 390,000) | AlphaScreen His-ARNT PAS-B/GST-TACC3 binding, luminescence; TACC3 fragment carries E629A point mutation | inhibition, % at 9.99 µM | Q9Y6A5;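 active = mean inhibition of replicates at least 50% and at least half of replicates each reaching 50%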
Tn6 DDE FP – inhibitors of Tn6 peptide binding to human fibrin DD(E); P02675; Fibrin DD(E) TRITC-Tn6 fluorescence polarization displacement; inhibition, % at 8.3 µM; actives 0.21% (n = 370,000);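 active = inhibition above a per-campaign cutoff: mean of compounds within control limits plus 3 SD, cut at about 15% in these data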
GRK2 inh confirm – confirmation of human GRK2 inhibitors displacing RNA aptamer. shares compounds with GRK2 inh. bead-bound GRK2, FAM-aptamer displacement, flow cytometry. aptamer displacement, % at 10 µM. actives 4% (n = 2,000);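 active = aptamer displacement above 40%, near three times the noise of non-fluorescent compounds, on plates passing quality checks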;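 also: negative values mostly reflect intrinsic compound fluorescence rather than true enhancement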
Aptamer quench 1 – fluorescent aptamer quenching in GRK2 counter-screen dose response; shares compounds with GRK2 inh; Fluorescent RNA aptamer beads, flow cytometry; hits give high values; fluorescence change (kMESF span), kMESF (no concentration beside the values); 110 tested, under 10 active; AID 504521;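 active = compounds whose bead fluorescence drops by more than 37 kMESF across the dose range, marking them as dye quenchers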
FAM quench CP1 – aptamer fluorescence quenching in GRK2 counter-screen. 2,000 tested, under 10 active. AID 504580. shares compounds with GRK2 inh. fluorescence response (% of DMSO), % at 10 µM. Carboxyfluorescein RNA aptamer on beads, flow cytometry quenching; hits give low values;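 active = compounds that quench the bead-bound fluorescent RNA probe, cutting fluorescence to under half of the solvent control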;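 also: counterscreen run without GRK2 so only probe quenching by compound is measured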
GRK2 CP2 – confirmation of human GRK2 inhibitors binding RNA aptamer site; shares compounds with GRK2 inh; bead-bound GRK2, FAM-aptamer displacement, flow cytometry; inhibition of aptamer binding, % at 10 µM; 360 tested, under 10 active;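 active = inhibition of aptamer binding above 40%, about triple the noise seen with nonglowing compounds, on plates passing quality control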;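 also: negative values mostly come from compounds that fluoresce themselves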
Aptamer quench3 – aptamer fluorescence quenching in GRK2 counter-screen dose response; change in fluorescence (kMESF span), kMESF (concentration not given with the values); Streptavidin beads, FAM-RNA aptamer fluorescence quenching, flow cytometry; 25 tested, under 10 active; shares compounds with GRK2 inh;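 active = compounds quenching the bead-bound labeled aptamer, with fluorescence dropping by more than 37 kMESF over the dose range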
FAM quench CP2 – quenches fluorescent RNA aptamer, GRK2 hit artifact. 360 tested, under 10 active. carboxyfluorescein RNA aptamer beads, flow cytometry quenching; hits give low values. fluorescence response vs DMSO, % at 10 µM. shares compounds with GRK2 inh;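 active = response vs DMSO under 50%, meaning signal dropped by over half, treated as fluorescence quencher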;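 also: labelled aptamer on streptavidin beads without GRK2 as a quench counter-screen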
FAM quench DR – counter-screen for GRK2 aptamer binding inhibitors: aptamer fluorescence quenching; shares compounds with GRK2 inh; Bead-bound FAM RNA aptamer fluorescence quenching, flow cytometry; hits give low values; fluorescence ratio to DMSO, % at 11.1 µM; 35 tested, under 10 active; AID 588496;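 active = compounds that dim the fluorescent label, raw bead signal shifting by over 33 units between lowest and highest dose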
Each line names hits and unclear results; the compound was inactive in the other large screens (follow-up assays come after a bar, where shown).

CN(C)C(CNC(=O)C1CCCN(C(=O)c2ccc(Cl)cc2)C1)c1ccco1 (stereo not drawn)	GRK2 inh 68 (no result: CAL PDZ FP-2) | GRK2 inh confirm inactive | FAM quench CP1 inactive
COc1ccccc1N1C(=O)[C@@H]2C(C(=O)CN3C(=O)c4ccccc4C3=O)=NN[C@@H]2C1=O	none (no result: CAL PDZ FP-1, CAL PDZ FP-2, ARNT-TACC3 inh)
CCCCNC(=O)c1ccccc1SCC(=O)NC1CCCCCCC1	GRK2 inh 61 | GRK2 inh confirm inactive | FAM quench CP1 inactive
C[C@H]1CCCCO[C@H](CN(C)C(=O)CCCN(C)C)[C@@H](C)CN([C@@H](C)CO)C(=O)c2cc(NC(=O)Nc3ccccc3)ccc2O1	none (no result: CAL PDZ FP-1, Tn7 DDE FP, CAL PDZ FP-2, GRK2 inh, Tn6 DDE FP)
CC(=O)N1CCc2c(sc(NC(=O)CCS(=O)(=O)c3ccc(C)cc3)c2C#N)C1	none | GRK2 CP2 inactive | FAM quench CP2 inactive
N#Cc1cccc(NC(=O)CNc2cccc(S(=O)(=O)N3CCCCC3)c2)c1	none | GRK2 inh confirm inactive | FAM quench CP1 inactive
CC(=O)N1c2ccc(S(=O)(=O)NCCC(=O)NCCc3cccc(C)c3)cc2CC1C (stereo not drawn)	GRK2 inh 77 | GRK2 inh confirm inactive | FAM quench CP1 inactive
CCN(CC)c1ccc(/C=N/NC(=O)c2cccc(S(=O)(=O)Nc3ccccc3OC)c2)cc1	none
O=C(N/N=C/c1ccccc1)c1cc(=O)[nH]c2ccccc12	none
CC1(C)CC(=O)C(C(C2=C(O)CC(C)(C)CC2=O)c2ccco2)C(=O)C1 (stereo not drawn)	GRK2 inh 94.0 | GRK2 inh confirm inactive | FAM quench CP1 inactive
CC(=O)c1cccc(NC(=O)C2CC(=O)N(c3ccc4c(c3)OCCO4)C2)c1 (stereo not drawn)	none (no result: CAL PDZ FP-1)
Fc1cccc(Cl)c1Cn1ncc2ccccc21	none
Cc1ccc(N2C(=O)[C@@H]3C(C(=O)CN4C(=O)c5ccccc5C4=O)=NN[C@@H]3C2=O)c(C)c1	GRK2 inh 41 (no result: CAL PDZ FP-1, CAL PDZ FP-2, ARNT-TACC3 inh) | GRK2 inh confirm inactive | FAM quench CP1 inactive
Cc1c(C(=O)Nc2ccc(F)cc2)oc2ccc(S(=O)(=O)N3CC(C)CC(C)C3)cc12 (stereo not drawn)	none | GRK2 inh confirm inactive | FAM quench CP1 inactive
CCOC(=O)C1CCN(C(=O)C(=O)c2cn(CC(=O)N3CCCCCC3)c3ccccc23)CC1	GRK2 inh 42 | GRK2 CP2 inactive | FAM quench CP2 inactive
COc1ccc(CN(C)C[C@@H]2Oc3ccc(NC(=O)Nc4ccc(OC)cc4)cc3C(=O)N([C@@H](C)CO)C[C@H]2C)cc1	none (no result: CAL PDZ FP-1, Tn7 DDE FP, CAL PDZ FP-2, GRK2 inh, Tn6 DDE FP)
C/C(=N/NC(=O)Nc1ccccc1)c1ccc(C)cc1	none
O=C(O)c1ccc(OC(F)(F)C(F)C(F)(F)F)cc1 (stereo not drawn)	GRK2 inh 76 (no result: CAL PDZ FP-2) | GRK2 inh confirm inactive | FAM quench CP1 inactive
O=C(CCS(=O)(=O)c1ccc(Br)cc1)NCc1ccc(F)cc1	GRK2 inh 87 | GRK2 CP2 54 | Aptamer quench3 inactive | FAM quench CP2 inactive
COC(=O)c1cccc2c1NC(=O)C2=O	GRK2 inh 71 | GRK2 inh confirm inactive | FAM quench CP1 inactive
O=C(CCN1C(=O)C2CC=CCC2C1=O)Nc1cccc(S(=O)(=O)N2CCCCC2)c1 (stereo not drawn)	none (no result: CAL PDZ FP-1) | GRK2 inh confirm inactive | FAM quench CP1 inactive
Cc1ccccc1S(=O)(=O)NCC[C@H]1CC[C@@H](NC(=O)Nc2cccc(F)c2)[C@@H](CO)O1	none (no result: CAL PDZ FP-1, Tn7 DDE FP, CAL PDZ FP-2, GRK2 inh, Tn6 DDE FP)
CCOC(=O)Cn1cnc(C)c1	none (no result: GRK2 inh)
O=C(Nc1cccc(S(=O)(=O)NC2=NCCC2)c1)C1CC(=O)N(c2ccc3c(c2)OCCO3)C1 (stereo not drawn)	none | GRK2 inh confirm inactive | FAM quench CP1 inactive
COc1cc2ccccc2nn1	none
c1ccc(Cn2ncc3ccccc32)cc1	none | GRK2 inh confirm inactive | FAM quench CP1 inactive
COC(=O)C1=C(C)N=c2s/c(=C/c3ccoc3)c(=O)n2C1c1ccccc1 (stereo not drawn)	none (no result: CAL PDZ FP-1, Tn7 DDE FP, Tn6 DDE FP)
COc1ccc(CCNC(=O)CCS(=O)(=O)c2ccc(Br)cc2)cc1OC	none | GRK2 inh confirm inactive | Aptamer quench 1 inactive | FAM quench CP1 inactive | FAM quench DR inactive
CCOc1cccc2c1OC1(C)CC2NC(=O)N1c1cccc(Cl)c1 (stereo not drawn)	CAL PDZ FP-1 93 (no result: CAL PDZ FP-2)
COc1ccc(C2CC(C(F)(F)F)n3nc(C(=O)Nc4c(C)n(C)n(-c5ccccc5)c4=O)c(Cl)c3N2)cc1 (stereo not drawn)	none (no result: CAL PDZ FP-1, Tn7 DDE FP, CAL PDZ FP-2, ARNT-TACC3 inh, Tn6 DDE FP) | GRK2 inh confirm inactive | FAM quench CP1 inactive
CNC(=O)c1c(NC(=O)CCS(=O)(=O)c2ccc(C)cc2)sc2c1CCN(C(=O)OC)C2	none (no result: CAL PDZ FP-1) | GRK2 CP2 inactive | FAM quench CP2 inactive
O=C(C[C@H]1C[C@H]2c3cc(NC(=O)C4CCOCC4)ccc3O[C@H]2[C@H](CO)O1)NCc1ccccn1	none (no result: CAL PDZ FP-1, Tn7 DDE FP, CAL PDZ FP-2, GRK2 inh, Tn6 DDE FP)
Cc1cc(C)n(-c2nc(NCCCO)c3c4c(sc3n2)CCCC4)n1	none | GRK2 inh confirm inactive | FAM quench CP1 inactive
Cn1c(N2CCN(C(=O)Nc3ccc(C(F)(F)F)cc3)CC2)nc2ccccc21	none | GRK2 inh confirm inactive | FAM quench CP1 inactive

Screens from PubChem BioAssay.
